Drawing on ChEMBL document CHEMBL4665870, “RNA drug discovery: Conformational restriction enhances specific modulation of the T-box riboswitch function” (Bioorg Med Chem, 2020), this text covers inhibition and Activity for eight molecules.

Calls of active or inactive are those of the source. The calls are words filed in the database; no cut-off is given here.

Assay [1] in a line: Inhibition of tRNA-induced Escherichia coli RNA polymerase mediated T-box riboswitch transcription readthrough assessed as riboswitch function in presence of RTprb and dsDNA at 100 uM by fluorescence-monitored in vitro transcription assay. The gist of the method: (§1)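 In vitro transcription with 10 nM DNA template and 0.05 U/μL E. coli RNA polymerase sigma-saturated holoenzyme. Readout by 100 nM molecular beacon, with or without 30 nM tRNA and 100 μM ligand, at 28 °C. Readthrough = fluorescence at 6 h minus 0 min. Triplicates, unpaired t-test.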

Assay [2] in a line: Inhibition of tRNA-induced Escherichia coli RNA polymerase mediated T-box riboswitch transcription readthrough assessed as overall transcription in presence of RTprb and dsDNA at 100 uM by fluorescence-monitored in vitro transcription assay. The essentials:
as §1

Assay [3] can be described thus: Effect on HEX-antiterminator RNA-DABCYL (unknown origin) thermal stability at 100 uM by measuring fluorescence by AriaMx Real-Time PCR system. The gist of the method: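 100 nM fluorophore–quencher 5′-HEX-AM-3′-DABCYL with 100 μM ligand in 10 mM sodium phosphate, 0.01 mM EDTA, pH 6.5, 5% DMSO. Fluorescence read (ex 535 nm / em 555 nm) while heating 40–90 °C. Tm taken from the first derivative of the raw data.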

Assay [4] is described as follows: Induction of tRNA-5'TAMRA-antiterminator RNA (unknown origin) complex disruption using fluorescently-labeled AM at 100 uM by fluorescence anisotropy monitored complex disruption assay. The essentials: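 Fluorescence anisotropy of 100 nM 5′-TAMRA-AM with 2.5 μM tRNA and 100 μM ligand (n = 3). Controls were AM alone (r−) and AM plus tRNA (r+), run in replicate. Significance assessed by unpaired t-test.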

Assay [5] deals with T-box riboswitch antiterminator RNA (Bacillus subtilis). The assay is described as follows: Binding affinity to 5'TAMRA antiterminator C11U RNA (unknown origin) assessed as structural changes by fluorescence-monitored ligand binding assay relative to bulge deletion AM.
Assay [6] can be described thus: Binding affinity to 5'TAMRA-antiterminator RNA (unknown origin) assessed as structural changes by fluorescence-monitored ligand binding assay relative to bulge deletion AM.

Turning to `O=C(Cc1ccccc1)OC[C@H]1OC(=O)N[C@@H]1CN1CCN(c2ccccc2)CC1`, the inhibition result in assay [1] is “Active”. Besides, the inhibition entry in assay [2] was “inactive”.
Turning to `O=C(Cc1ccccc1)OC[C@@H]1OC(=O)N[C@H]1CN1CCN(c2ccccc2)CC1`, the inhibition result in assay [1] was “Active”. In addition, the inhibition entry in assay [2] is “inactive”.
`CC(=O)c1ccc(NC(=O)OC[C@H]2OC(=O)N[C@@H]2CN2CCN(c3ccccc3)CC2)cc1`: the inhibition entry in assay [1] was “Active”. Moreover, the inhibition result in assay [2] was “inactive”.
On to `O=C(Cc1ccccc1)OC[C@H]1OC(=O)N2CCc3c(-c4ccccc4)nnn3C[C@H]12`, for which the outcome in assay [3], in assay [4] and in assay [5] was inactive. Besides, the inhibition result in assay [1] was “Active”. In addition, in assay [2], the inhibition result was “inactive”. Also, in assay [6], the result was Active.
In the case of `CC(=O)c1ccc(NC(=O)OC[C@H]2OC(=O)N3CCc4c(-c5ccccc5)nnn4C[C@H]23)cc1`, the result in assay [3] was inactive. The inhibition entry in assay [1] was “Active”. In assay [2], the inhibition entry is “inactive”. In assay [4], the Activity is -28%. For the same molecule, the outcome in assay [5] and in assay [6] was Active.
`CC(=O)c1ccc(NC(=O)OC[C@@H]2OC(=O)N3CCc4c(-c5ccccc5)nnn4C[C@@H]23)cc1`: the result in assay [3] was inactive. The inhibition entry in assay [1] is “Active”. In assay [2], the inhibition entry is “inactive”. Besides, the Activity in assay [4] was -20%. Further, the result in assay [5] and in assay [6] was Active.
Turning to `O=C(Cc1ccccc1)OC[C@@H]1OC(=O)N2CCc3c(-c4ccccc4)nnn3C[C@@H]12`, the outcome in assay [3] and in assay [4] was inactive. Further, the inhibition entry in assay [1] was “Active”. Moreover, the inhibition result in assay [2] was “inactive”. Further, the result in assay [5] and in assay [6] was Active.
`CC(=O)c1ccc(NC(=O)OC[C@@H]2OC(=O)N[C@H]2CN2CCN(c3ccccc3)CC2)cc1`: the inhibition entry in assay [1] is “Active”. In addition, the inhibition result in assay [2] was “inactive”.
